697 NFkB inh = lowers PMA/ionomycin-induced NF-kB signal in 697 B cells; 697 B-cell NF-kB luciferase reporter, 16 h; inhibition, % at 4 µM; hit rate 0.33% among 330,000; AID 435022; in the data active = inhibition above about 35%
VIM-2 inhibitor = inhibitors of Pseudomonas aeruginosa VIM-2 metallo-beta-lactamase; purified VIM-2, nitrocefin hydrolysis, epi-absorbance fluorescence; inhibition, % at 5.6 µM; hit rate 0.89% among 290,000; AID 1527;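 active = inhibition above the mean of all tested compounds plus 3 SD, cutoff set per screening run, cut at about 7.5% in these data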;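 note: red hydrolysis product quenches plate fluorescence so inhibitors raise well fluorescence; 0% = enzyme with DMSO and 100% = DMSO without enzyme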
aSyn 5UTR inh = 5' untranslated region of α-synuclein, MLPCN primary screen; alpha-synuclein 5'UTR reporter, inhibitor activity; inhibition, % (tested at 7.5 µM); hit rate 0.82% among 300,000; in the data active = inhibition above about 60%;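 note: H4 neuroglioblastoma cells stably carrying SNCA 5'UTR luciferase fusion; 0% = DMSO wells and 100% = positive control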
Jurkat NFkB inh = inhibitors of the PMA/ionomycin-induced NF-kB reporter in Jurkat cells. PMA/ionomycin-induced NF-kB luciferase reporter, luminescence. inhibition, % at 4 µM. hit rate 0.53% among 330,000; in the data active = inhibition above about 50%
Mdm2-MdmX inh = disrupts the human Mdm2-MdmX interaction. AID 485346. O15151+Q00987. SaOS-2 split-luciferase Mdm2/MdmX complementation, luminescence. hit rate 3% among 330,000. inhibition, % at 8 µM;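 active = inhibition of at least 50% at 8 µM in the primary screen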
IMP-1 inh = inhibitors of Pseudomonas aeruginosa IMP-1 metallo-beta-lactamase | AID 1556 | purified IMP-1, nitrocefin hydrolysis, epi-absorbance fluorescence | hit rate 0.45% among 290,000 | inhibition, % at 5.6 µM;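 active = inhibition above the mean plus 3 SD of all compounds in the same screening run, cut at about 4.5% in these data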;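 note: 0% = IMP-1 with DMSO and 100% = DMSO wells lacking enzyme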
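Assay system: purified recombinant IMP-1 beta-lactamase. Input: IMP-1 0.2 nM before substrate addition. Buffer or medium: Zinc- and detergent-supplemented HEPES buffer, pH 7.1. Schedule: 25 °C, 15 min preincubation, 25 min reaction. Signal: Epi-absorbance fluorescence, 480 nm excitation, 530 nm emission. Evaluation: percent inhibition from optical density relative to buffer-blank wells.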
Mdm2 MdmX conf = human Mdm2/MdmX binding inhibition, confirmed | shares compounds with Mdm2-MdmX inh | luminescent assay | inhibition, % at 8 µM | hit rate 55% among 10,000 | AID 489028; in the data active = inhibition above about 40%
Full FLuc ctr = inhibits full-length luciferase, flagging false Mdm2/MdmX hits | shares compounds with Mdm2-MdmX inh | SaOS-2 full-length luciferase counterscreen, luminescence | inhibition, % at 8 µM | hit rate 77% among 6,200 | AID 504607;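 active = mean inhibition at 8 µM reaching about 37%, which flags the compound as non-specific, limit read from the data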;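 note: p53-null SaOS-2 cells with luciferase driven by a doxycycline-inducible promoter; compound on cells about two nights before reading with doxycycline added after day one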
Numbers without * were called inactive; · = no result shown. In the library only some 4.7% were active in any assay of this set; here they are far more common.

SMILES	697 NFkB inh	VIM-2 inhibitor	aSyn 5UTR inh	Jurkat NFkB inh	Mdm2-MdmX inh	IMP-1 inh	Mdm2 MdmX conf	Full FLuc ctr
COc1cc(/C=N\Nc2nc3ccccc3[nH]2)cc(OC)c1OC	-7	-4	-82	18	-9	-4	·	·
CN1C(=O)NC(c2ccccc2)(C(F)(F)F)S/C1=C(/C#N)c1nnc(N2CCOCC2)n1-c1ccccc1 (configuration not stated)	-5	-6	-4	2	50*	-3	18	·
O=C1CSC(=S)N1c1cccnc1	-1	1	9	15	33	-2	·	·
CCc1nnc(NC(=O)CSc2nc(-c3ccccc3)c(-c3ccccc3)o2)s1	1	-1	-13	15	55*	-1	42*	92*
COC(=O)c1cccc(Nc2c3c(nc4ccccc24)CCC3)c1	-119	8.1*	-34	44	64*	-3	68*	63*
COc1cccc(C(=O)N(C)Cc2c(C)nn(C3CCS(=O)(=O)C3)c2C)c1 (configuration not stated)	17	·	·	-10	4	·	·	·
O=C(O)CCCCCCCCCCP(=O)(c1ccccc1)c1ccccc1	-17	-2	4	-13	-32	-3	·	·
CN(C)S(=O)(=O)c1cccc(NC(=S)N/N=C/c2cc(Br)ccc2O)c1	-10	3	69*	32	70*	-2	78*	37*
Cc1ccc(/C=N/NC(=O)c2cc(-c3ccc(C)o3)[nH]n2)cc1	12	-5	-10	17	50*	-2	54*	50*
O=C(Cc1ccc(Cl)cc1)Nc1ccccc1N1CCN(C(=O)c2ccccc2)CC1	-38	-1	-4	-3	27	-3	·	·
O=C1[C@@H]2Cc3c([nH]c4ccccc34)C(c3cccc(Br)c3)N2C(=O)CN1C1CCN(Cc2ccccc2)CC1 (some centres not stated)	-5	-3	-4	13	88*	-2	39	73*
COc1cc(OC)c(C(=O)O/N=C(\N)c2ccccc2)cc1OC	-20	0	-33	2	57*	-1	4	·
C=CC[C@@H](CC(=O)N[C@@H](CO)Cc1ccccc1)C(=O)N[C@H](COC(=O)[C@@H](CC=C)Cc1ccc(F)cc1)Cc1ccccc1	-2	·	·	1	53*	·	35	55*
CC(=O)c1c(C)[nH]c(C(=O)OCC(=O)c2c(N)n(C)c(=O)n(C)c2=O)c1C	-22	-2	-5	-14	56*	-2	2	·
C=C(C)COc1ccc(-c2ncncc2-c2ccc(Br)cc2)c(O)c1	-3	-1	-3	8	-7	-2	·	·
C/C1=C\CCC2C(/C=C(\C)CC1)OC(=O)C2CN1CCCCC1 (configuration not stated)	-6	-3	-50	27	60*	-5	35	·
CCc1ccccc1NC(=O)CN(C)C(=O)c1cc(C2CC2)nc2c1cnn2C(C)C	9	·	·	2	-8	·	·	·
CCn1c(SCC(=O)N2CCCC2)nc2c1c(=O)n(C)c(=O)n2C	12	-2	24	-5	3	-4	·	·
Cn1nccc1C(=O)N/N=C/c1c(O)ccc2ccccc12	-3	-6	92*	45	82*	-4	80*	31
CC(C)NC(=O)N(C)C[C@@H]1Oc2ccc(NC(=O)CCN3CCOCC3)cc2CC(=O)N([C@@H](C)CO)C[C@@H]1C	13	·	·	3	-2	·	·	·
CCOc1ccc(S(=O)(=O)NCc2cccnc2)cc1NC(=O)c1ccccc1F	20	-1	-43	32	59*	-6	57*	53*
O=C(CCC(F)(F)F)N1CCCC(N2CCN(c3cccc(Cl)c3)CC2)C1 (configuration not stated)	·	-3	-9	·	·	-2	·	·
CC(=O)c1cccc(Nc2c3c(nc4ccccc24)CCC3)c1	-30	10*	75*	38	55*	-1	70*	72*
O=C(NCc1cc(C(F)(F)F)ccc1Cl)c1cccc2c1C(=O)c1ccc(-c3ccc(OC(F)(F)F)cc3)cc1S2(=O)=O	19	·	·	13	77*	·	-13	·

Screening results: PubChem BioAssay, several laboratories
